According to ChEMBL document CHEMBL1132962, “1,2-Dibenzamidobenzene inhibitors of human factor Xa” (J Med Chem, 2000):

Key:
[1] = target: Prothrombin (Homo sapiens) (UniProt P00734); test: Apparent association constant against Coagulation factor II
Method in brief: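 Human α-thrombin, 5.9 nM, with chromogenic substrate Bz-Phe-Val-Arg-pNA at 0.2 mM. Uses the same general protocol as the fXa assay: pNA release read at 405 nm, with inhibitors auto-diluted in triplicate. Apparent Kass = [Eb]/[Ef][Io−Ib] at concentrations giving 20–80% inhibition. Values are mean ± SD when n≥3 and the average when n=2.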

[2] = target: Coagulation factor X (Homo sapiens) (UniProt P00742); test: Apparent association constant against coagulation factor X
Method in brief: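 Purchased human fXa, 3.2 nM final, in buffer of 0.06 M tris, 0.3 M NaCl, pH 7.4, with 1 mg/mL HSA in the enzyme diluent. Inhibitor is added in MeOH at 4–8 concentrations in triplicate, then Bz-Ile-Glu-Gly-Arg-pNA (0.3 mM stock in water) starts the reaction. Hydrolysis is read at 405 nm. Free and bound enzyme come from standard curves. Apparent Kass = [Eb]/[Ef][Io−Ib] at 20–80% inhibition.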

Chain of Coagulation factor X (Homo sapiens) (P00742 41-179 limits assumed): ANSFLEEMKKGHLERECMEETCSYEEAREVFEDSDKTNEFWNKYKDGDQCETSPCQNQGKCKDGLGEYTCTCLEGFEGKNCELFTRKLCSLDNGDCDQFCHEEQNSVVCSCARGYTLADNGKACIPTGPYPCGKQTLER
Chain of Coagulation factor X (Homo sapiens) (P00742 235-488 limits assumed): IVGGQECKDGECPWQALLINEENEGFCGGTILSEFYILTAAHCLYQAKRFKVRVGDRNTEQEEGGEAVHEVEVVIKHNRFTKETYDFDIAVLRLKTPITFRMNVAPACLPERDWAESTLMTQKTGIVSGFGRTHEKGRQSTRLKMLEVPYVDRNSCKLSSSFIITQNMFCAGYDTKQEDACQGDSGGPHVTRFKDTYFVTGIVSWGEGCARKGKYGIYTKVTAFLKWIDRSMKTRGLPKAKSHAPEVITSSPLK

Compound	K ass [1]	K ass [2]
COc1ccc(C(=O)Nc2ccccc2NC(=O)c2ccc(S(=O)(=O)N(C)C)cc2)cc1	0 l M-1	660000 l M-1
CC(C)(C)c1ccc(C(=O)Nc2ccccc2NC(=O)c2cccc(F)c2)cc1	0 l M-1	400000 l M-1
COc1ccc(C(=O)Nc2cc(NS(C)(=O)=O)ccc2NC(=O)c2ccc(C(C)(C)C)cc2)cc1	130000 l M-1	1.3e+07 l M-1
CC(C)(C)c1ccc(C(=O)Nc2ccccc2NC(=O)c2ccc(F)cc2)cc1	0 l M-1	510000 l M-1
COc1ccc(C(=O)N(C)c2ccccc2N(C)C(=O)c2ccc(OC)cc2)cc1	0 l M-1	0 l M-1
CCc1ccc(C(=O)Nc2ccccc2NC(=O)c2ccc(C(C)(C)C)cc2)cc1	0 l M-1	10000 l M-1
COc1ccc(C(=O)Nc2ccc(C(=O)O)cc2NC(=O)c2ccc(C(C)(C)C)cc2)cc1	70000 l M-1	1.28e+07 l M-1
CC(C)(C)c1ccc(C(=O)Nc2ccccc2NC(=O)c2ccccc2)cc1	70000 l M-1	380000 l M-1
C=Cc1ccc(C(=O)Nc2ccccc2NC(=O)c2ccc(C(C)(C)C)cc2)cc1	10000 l M-1	3.05e+06 l M-1
COc1ccc(C(=O)Nc2ccccc2NC(=O)c2ccc(-c3ccccc3)cc2)cc1	0 l M-1	1.1e+06 l M-1
COc1ccc(C(=O)Nc2ccccc2NC(=O)c2ccc(Oc3ccccc3)cc2)cc1	0 l M-1	290000 l M-1
Cc1ccc(C(=O)Nc2ccccc2NC(=O)c2ccc(C(C)(C)C)cc2)cc1	0 l M-1	280000 l M-1
C=Cc1cccc(C(=O)Nc2ccccc2NC(=O)c2ccc(C(C)(C)C)cc2)c1	0 l M-1	560000 l M-1
CC(C)(C)c1ccc(C(=O)Nc2ccccc2NC(=O)c2ccc(Cl)cc2)cc1	50000 l M-1	2.92e+06 l M-1
COc1ccc(C(=O)Nc2ccccc2NC(=O)c2ccc(OC)cc2OC)cc1	20000 l M-1	520000 l M-1
CC(C)(C)c1ccc(C(=O)Nc2ccccc2NC(=O)c2ccc(OC(F)(F)F)cc2)cc1	0 l M-1	0 l M-1
COc1ccc(C(=O)Nc2ccc(NS(C)(=O)=O)cc2NC(=O)c2ccc(C(C)(C)C)cc2)cc1	110000 l M-1	7.65e+06 l M-1
COc1ccc(C(=O)Nc2cc(C(=O)O)ccc2NC(=O)c2ccc(C(C)(C)C)cc2)cc1	80000 l M-1	3.99e+06 l M-1
COc1cccc(C(=O)Nc2ccccc2NC(=O)c2ccc(C(C)(C)C)cc2)c1	0 l M-1	20000 l M-1
COc1ccc(C(=O)Nc2ccccc2NC(=O)c2ccc(C(=O)C(F)(F)F)cc2)cc1	0 l M-1	10000 l M-1

Results, then the molecule that gave them:

K ass [1]	K ass [2]	Compound
80000 l M-1	4.91e+06 l M-1	COc1ccc(C(=O)Nc2ccccc2NC(=O)c2ccc(C(C)C)cc2)cc1
	420000 l M-1	COc1ccc(C(=O)Nc2ccc(Cl)cc2NC(=O)c2ccc(OC)cc2)cc1
0 l M-1	640000 l M-1	CCOc1ccc(C(=O)Nc2ccccc2NC(=O)c2ccc(OC)cc2)cc1
	1.25e+06 l M-1	COc1ccc(C(=O)Nc2ccc(OC)cc2NC(=O)c2ccc(OC)cc2)cc1
10000 l M-1	820000 l M-1	COc1ccc(C(=O)Nc2ccccc2NC(=O)c2ccc(OC(C)(C)C)cc2)cc1
20000 l M-1	2.35e+06 l M-1	COc1ccc(C(=O)Nc2ccccc2NC(=O)c2ccc(C(C)(C)OC)cc2)cc1
10000 l M-1	770000 l M-1	COc1ccc(C(=O)Nc2c(OC)ccc(OC)c2NC(=O)c2ccc(OC)cc2)cc1
40000 l M-1	1.19e+06 l M-1	COc1ccc(C(=O)Nc2ccccc2NC(=O)c2ccc(OC(C)C)cc2)cc1
40000 l M-1		COc1ccc(C(=O)Nc2ccc(O)cc2NC(=O)c2ccc(C(C)(C)C)cc2)cc1
0 l M-1	0 l M-1	COc1ccc(C(=O)Nc2cccc(NC(=O)c3ccc(OC)cc3)c2)cc1
40000 l M-1	2.68e+06 l M-1	CCc1ccc(C(=O)Nc2cc(O)ccc2NC(=O)c2ccc(OC)cc2)cc1
50000 l M-1	1.69e+07 l M-1	COc1ccc(C(=O)Nc2ccccc2NC(=O)c2ccc(N(C)C)cc2)cc1
10000 l M-1	450000 l M-1	COc1ccc(C(=O)Nc2cccc(O)c2NC(=O)c2ccc(OC)cc2)cc1
0 l M-1	0 l M-1	CCCCCCOc1ccc(C(=O)Nc2ccccc2NC(=O)c2ccc(OC)cc2)cc1
0 l M-1	440000 l M-1	CCCOc1ccc(C(=O)Nc2ccccc2NC(=O)c2ccc(OC)cc2)cc1
20000 l M-1	640000 l M-1	COc1ccc(C(=O)Nc2ccc(O)cc2NC(=O)c2ccc(OC)cc2)cc1
0 l M-1	20000 l M-1	COc1ccc(C(=O)Nc2ccccc2N(C)C(=O)c2ccc(OC)cc2)cc1
0 l M-1	530000 l M-1	COc1ccc(C(=O)Nc2ccccc2NC(=O)c2ccc(S(C)(=O)=O)cc2)cc1
20000 l M-1	320000 l M-1	COc1ccc(C(=O)Nc2ccc(C(=O)O)cc2NC(=O)c2ccc(OC)cc2)cc1
50000 l M-1	7.31e+06 l M-1	COc1ccc(C(=O)Nc2ccccc2NC(=O)c2ccc(C(C)(C)C)cc2)cc1
20000 l M-1	840000 l M-1	COc1ccc(C(=O)Nc2ccccc2NC(=O)c2ccc(OC)cc2)cc1
0 l M-1	80000 l M-1	CCCCOc1ccc(C(=O)Nc2ccccc2NC(=O)c2ccc(OC)cc2)cc1
50000 l M-1	3.56e+06 l M-1	COc1ccc(C(=O)Nc2cc(O)ccc2NC(=O)c2ccc(C(C)(C)C)cc2)cc1
0 l M-1	430000 l M-1	COc1ccc(C(=O)Nc2ccccc2NC(=O)c2ccc([S+](C)[O-])cc2)cc1 (stereo not drawn)
20000 l M-1	1.63e+06 l M-1	COc1ccc(C(=O)Nc2ccccc2NC(=O)c2ccc(SC)cc2)cc1
20000 l M-1	450000 l M-1	COc1ccc(C(=O)Nc2ccc(C)cc2NC(=O)c2ccc(OC)cc2)cc1
50000 l M-1	2.55e+07 l M-1	COc1ccc(C(=O)Nc2ccc(O)cc2NC(=O)c2ccc(N(C)C)cc2)cc1
30000 l M-1	710000 l M-1	COc1ccc(C(=O)Nc2ccccc2NC(=O)c2ccc(OC)cc2Cl)cc1
